pIC50: −log10 of the molar value. Active and inactive are the calls of the source. The rule behind the calls is not given here. Starred links: 1 amine or outer side, 2 acyl side, 3 side chain; linkers in the order of their positions; H or OH if unused. Non-standard residues stand in square brackets, D forms with d. Residues, ends and D or L forms follow the SMILES beside them. *: point of attachment. Ahppa(3S,4S) = O=C(C[C@H](O)[C@H](Cc1ccccc1)N[*:1])[*:2]; dNMeF = CN[C@H](Cc1ccccc1)C(=O)O; NMeQ = CN[C@@H](CCC(N)=O)C(=O)O; Cbz = O=C(OCc1ccccc1)*; Lac = C[C@H](O)C(=O)O
Assays:
Cathepsin E = molecular target: T1, Cathepsin E (Homo sapiens, UniProt P14091); assay: Inhibition of cathepsin E by fluorescence assay
T1 sequence (P14091 whole entry): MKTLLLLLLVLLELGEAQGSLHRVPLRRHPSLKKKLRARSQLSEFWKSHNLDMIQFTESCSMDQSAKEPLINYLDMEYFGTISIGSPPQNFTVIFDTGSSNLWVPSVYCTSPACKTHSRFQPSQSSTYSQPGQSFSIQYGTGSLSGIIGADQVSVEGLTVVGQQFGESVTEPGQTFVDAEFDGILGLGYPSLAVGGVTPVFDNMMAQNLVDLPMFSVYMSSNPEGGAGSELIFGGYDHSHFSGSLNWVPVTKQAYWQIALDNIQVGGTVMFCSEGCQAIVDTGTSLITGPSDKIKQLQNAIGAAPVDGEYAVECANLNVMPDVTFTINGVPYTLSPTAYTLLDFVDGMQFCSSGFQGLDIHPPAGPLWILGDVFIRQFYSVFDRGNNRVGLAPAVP

Beta-secretase 1 [1] = molecular target: T2, Beta-secretase 1 (Homo sapiens, UniProt P56817); conditions: H4, at 10 µM
T2 sequence (P56817 whole entry): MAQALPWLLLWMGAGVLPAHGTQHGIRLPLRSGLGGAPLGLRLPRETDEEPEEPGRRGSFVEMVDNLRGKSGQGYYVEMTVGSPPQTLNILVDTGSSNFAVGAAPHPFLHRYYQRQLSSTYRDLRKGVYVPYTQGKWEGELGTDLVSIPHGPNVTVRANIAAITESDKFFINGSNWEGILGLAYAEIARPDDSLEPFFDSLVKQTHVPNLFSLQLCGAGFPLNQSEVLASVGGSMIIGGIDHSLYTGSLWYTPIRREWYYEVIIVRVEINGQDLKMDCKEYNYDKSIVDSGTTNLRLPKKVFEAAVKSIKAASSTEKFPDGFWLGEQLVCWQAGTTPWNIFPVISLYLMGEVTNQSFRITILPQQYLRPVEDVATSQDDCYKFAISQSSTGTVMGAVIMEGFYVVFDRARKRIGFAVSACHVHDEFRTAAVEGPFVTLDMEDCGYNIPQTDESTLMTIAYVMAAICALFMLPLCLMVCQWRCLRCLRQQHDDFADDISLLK

Brain = assay: Drug concentration in CF1 mouse brain at 30 mg/kg, ip measured 3 hrs post dose by HPLC-MS method relative to compound plasma concentration; assay type: ADME, organism-based; set-up: dose 30 mg/kg, route intraperitoneal
How it was run: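 CF-1 mice, 8 weeks old, 25−35 g, given 30 mg/kg i.p. in 5% DMSO/15% Solutol HS 15/10% EtOH/65% water; killed 3 h post-dose. Cerebellum and cortex homogenized in acetonitrile (1:10 w:v) containing internal standard, then re-extracted. Plasma was taken by cardiac puncture into K-EDTA. Levels were measured by HPLC-MS (MRM, negative ionization) and interpolated from a calibration curve.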

H4 = assay: Inhibition of Alpha secretase expressed in human H4 cells assessed as reduction in C83 levels at 10 uM incubated for 16 hrs by immunoblot; assay type: cell-based
How it was run: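 H4 cells (3 × 10⁵/well) adhered 4−6 h in DMEM/10% FCS at 37 °C, then were switched to serum-free Ultraculture containing compound at 10 μM final for 16 h. Cells were lysed in NP40/deoxycholate buffer, and protein was equalized by BCA. Lysates were run on 10−20% tricine gels and immunoblotted with antibody to the APP C-terminal 20 residues (1:2000); C99 and C83 were imaged on an infrared system.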

[2] = molecular target: Gamma-secretase (Homo sapiens) (UniProt Q96BI3+Q9NZ42+Q8WW43+P49768+Q92542+P49810); assay: Inhibition of gamma secretase expressed in human H4 cells expressing BRI-C99 fusion protein assessed as C99 fragment accumulation fragment at 10 uM incubated for 16 hrs in by immunoblot; assay type: cell-based
How it was run: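 H4 cells overexpressing Bri-C99 (400000/well) were kept in Opti-MEM with 1% serum and treated 16 h with test compound (10 μM), LY411575 (100 nM) or BACE1 inhibitor IV (1 μM). Cells were lysed in TBS/1% Triton X-100 and run on a 12% bis-tris gel. Blots were probed with CT-20 antibody for furin-generated C99 and read on an infrared imager.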

Cathepsin D = Cathepsin D (Homo sapiens, UniProt P07339); assay: Inhibition of cathepsin D by fluorescence assay
Sequence of Cathepsin D (P07339 65-162 limits assumed): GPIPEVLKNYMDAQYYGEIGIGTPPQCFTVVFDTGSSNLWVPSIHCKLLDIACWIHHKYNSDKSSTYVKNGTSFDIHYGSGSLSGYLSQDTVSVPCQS
Sequence of Cathepsin D (P07339 169-412 limits assumed): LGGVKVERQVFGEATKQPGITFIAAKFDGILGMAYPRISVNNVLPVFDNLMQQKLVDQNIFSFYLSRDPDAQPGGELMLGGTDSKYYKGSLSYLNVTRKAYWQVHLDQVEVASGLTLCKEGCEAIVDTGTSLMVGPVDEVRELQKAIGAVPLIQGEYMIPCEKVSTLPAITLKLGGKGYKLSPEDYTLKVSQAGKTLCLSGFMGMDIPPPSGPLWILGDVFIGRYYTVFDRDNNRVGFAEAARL

Beta-secretase 1 [3] = molecular target: T2, Beta-secretase 1; assay: Inhibition of BACE1 by fluorescence assay
Beta-secretase 1 [4] = molecular target: T2, Beta-secretase 1; assay: Inhibition of BACE1 expressed in human H4 cells assessed as reduction in CTF levels at 10 uM incubated for 16 hrs by immunoblot; assay type: cell-based
Serum [5] = assay: Drug metabolism in mouse serum assessed as ester hydrolysis mediated formation of metabolites by HPLC-MS method; assay type: ADME, cell-free
How it was run: (§1)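 Compound (10 μL of 25 μg/mL) was incubated with 100 μL mouse serum at 37 °C for 0, 1, 2, 4, 8, 12 and 24 h. The reaction was quenched with EtOAc plus internal standard, shaken 5 min, centrifuged at 16000g, and the organic layer dried and taken up in MeOH. Parent and ester-hydrolysis acid were quantified by HPLC-MS MRM interpolation; n = 2.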

Mus musculus = assay: Reduction in […] in CF1 mouse at 30 mg/kg, ip measured 3 hrs post dose by sandwich ELISA; assay type: functional, organism-based; set-up: dose 30 mg/kg
Beta-secretase 1 [6] = molecular target: T2, Beta-secretase 1; assay: Inhibition of BACE1 expressed in CHO 2B7 cells expressing wild type APP695 assessed as reduction in Abeta40/Abeta42 levels incubated for 16 hrs by sandwich ELISA; assay type: cell-based
[7] = Drug metabolism in human H4 cells lysates assessed as ester hydrolysis mediated formation of metabolites by HPLC-MS method; assay type: ADME, cell-based, Lysate
How it was run: (§2)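 H4 whole-cell lysate was diluted to 1 mg/mL protein in 0.1 M phosphate buffer, pH 7.4. Parent and acid hydrolysis product were extracted with EtOAc with internal standard. Quantitation was by HPLC-MS MRM against a calibration curve; n = 2.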

Nucleic Acid = assay: Ratio of drug level in CF1 mouse brain to IC50 for inhibition of BACE1-mediated Abeta40/Abeta42 production in CHO 2B7 cells expressing wild type APP695; assay type: cell-based
How it was run: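 CF-1 mice (8 weeks, 25−35 g) received 30 mg/kg i.p. in 5% DMSO/15% Solutol HS 15/10% EtOH/65% water and were killed 3 h post-dose. Cerebellum and cortex were homogenized in acetonitrile (1:10 w:v) with internal standard and quantified by HPLC-MS (MRM, negative ion). The cellular reference was CHO 2B7 (APP695 wt): 16 h treatment, 1% DMSO, secreted Aβ40/Aβ42 sandwich ELISA.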

[8] = Stability in human H4 cells lysates by HPLC-MS method; assay type: ADME, cell-based, Lysate; how it was run: as §2
Serum [9] = assay: Stability in mouse serum by HPLC-MS method; assay type: ADME, cell-free; how it was run: as §1

SMILES	pIC50 (Cathepsin E)	inhibition (Beta-secretase 1 [1])	inhibition [2]	pIC50 (Cathepsin D)	other results
COC(=O)[C@@H]1CCCN1C(=O)[C@@H](Cc1ccccc1)N(C)C(=O)[C@H](C)NC(=O)[C@H](CC(C)C)NC(=O)C[C@H](O)[C@H](Cc1ccccc1)NC(=O)[C@H](CCC(N)=O)N(C)C(=O)[C@@H](NC(=O)[C@H](C)O)C(C)C [TASIAMIDE B]	7.43				
COC(=O)[C@@H]1CCCN1C(=O)[C@@H](Cc1ccccc1)N(C)C(=O)[C@@H](C)NC(=O)[C@H](CC(C)C)NC(=O)C[C@H](O)[C@H](Cc1ccccc1)NC(=O)[C@H](CCC(N)=O)N(C)C(=O)[C@@H](NC(=O)[C@H](C)O)C(C)C	5.84				
CC(C)C[C@@H](C=O)NC(=O)[C@H](CC(C)C)NC(=O)[C@@H](NC(=O)OCc1ccccc1)C(C)C (Cbz-Val-Leu-Leu-aldehyde)		Active			
COc1cccc(CNC[C@@H](O)[C@H](Cc2ccccc2)NC(=O)c2cc(C(=O)N[C@H](C)c3ccccc3)cc(N(C)S(C)(=O)=O)c2)c1					Drug uptake (Brain): 10%
COC(=O)[C@@H]1CCCN1C(=O)[C@@H](Cc1ccccc1)N(C)C(=O)[C@H](C)NC(=O)[C@H](CC(C)C)NC(=O)C[C@H](O)[C@H](Cc1ccccc1)NC(=O)[C@H](CCC(N)=O)N(C)C(=O)[C@@H](N)C(C)C	7.24		inactive	7.76	inhibition (H4): inactive
CC(C)C[C@H](NC(=O)C[C@H](O)[C@H](Cc1ccccc1)NC(=O)[C@H](CCC(N)=O)N(C)C(=O)[C@@H](NC(=O)[C@H](C)O)C(C)C)C(=O)N[C@@H](C)C(=O)N(C)[C@H](Cc1ccccc1)C(=O)O (H-[Lac]V[NMeQ][Ahppa(3S,4S)]LA[dNMeF]-OH)	7.68	Active		7.27	pIC50 (Beta-secretase 1 [3]): 7.14
COC(=O)[C@@H]1CCCN1C(=O)[C@@H](Cc1ccccc1)N(C)C(=O)[C@H](C)NC(=O)[C@H](CC(C)C)NC(=O)C[C@H](O)[C@H](Cc1ccccc1)NC(=O)c1cc(C(=O)N[C@H](C)c2ccccc2)cc(N(C)S(C)(=O)=O)c1	7.44	Active	inactive	8.23	inhibition (H4): inactive; inhibition (Beta-secretase 1 [4]): Active; Drug metabolism (Serum [5]): Active; Drug uptake (Brain): 5.8%; Activity (Mus musculus): Active; pIC50 (Beta-secretase 1 [6]): 8.00; Drug metabolism [7]: Active; Ratio (Nucleic Acid): 20; Stability [8]: Stable; Stability (Serum [9]): Stable
COC(=O)[C@@H]1CCCN1C(=O)[C@@H](Cc1ccccc1)N(C)C(=O)[C@H](C)NC(=O)[C@H](CC(C)C)NC(=O)C[C@H](O)[C@H](Cc1ccccc1)NC(=O)[C@H](CCC(N)=O)N(C)C(=O)[C@@H](NC(=O)OCc1ccccc1)C(C)C (Cbz-V[NMeQ][Ahppa(3S,4S)]LA[dNMeF]P-OMe)	9.14		inactive	10.11	
CC(C)C[C@H](NC(=O)C[C@H](O)[C@H](Cc1ccccc1)NC(=O)[C@H](CCC(N)=O)N(C)C(=O)[C@@H](NC(=O)[C@H](C)O)C(C)C)C(=O)N[C@@H](C)C(=O)N(C)[C@H](Cc1ccccc1)C(=O)NC(C)C	7.28	Active		6.60	pIC50 (Beta-secretase 1 [3]): 6.78
COC(=O)[C@@H]1CCCN1C(=O)[C@@H](Cc1ccccc1)N(C)C(=O)[C@H](C)NC(=O)[C@H](CC(C)C)NC(=O)C[C@H](O)[C@H](Cc1ccccc1)NC(=O)[C@H](CCC(N)=O)N(C)C(=O)[C@@H](NC(=O)[C@H](C)O)C(C)C			inactive		
